Active and inactive are the calls of the source. The calls are words filed in the database; no cut-off is given here.
Assays:
[1] = target: T1, Caspase-3 (Homo sapiens) (UniProt P42574); assay: Second-order inhibition rate of caspase-3 was determined by progress curve method
T1 sequence (whole entry): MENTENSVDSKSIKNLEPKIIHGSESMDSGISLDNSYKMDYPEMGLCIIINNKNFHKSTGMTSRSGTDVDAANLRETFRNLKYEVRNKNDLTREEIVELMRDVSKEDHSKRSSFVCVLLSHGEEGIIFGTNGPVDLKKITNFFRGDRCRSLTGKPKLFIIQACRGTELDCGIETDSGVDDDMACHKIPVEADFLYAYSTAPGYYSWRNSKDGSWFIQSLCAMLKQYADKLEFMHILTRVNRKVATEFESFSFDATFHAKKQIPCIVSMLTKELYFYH
Procedure, shortened: (§1)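 Caspases-3, -6 and -8 were assayed in 50 mM HEPES, 100 mM NaCl, 0.1% (w/v) CHAPS, 10% (w/v) sucrose and 10 mM DTT, pH 7.4. Substrate: Cbz-DEVD-AFC or Cbz-DEVD-AMC.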

[2] = target: T2, Caspase-6 (Homo sapiens) (UniProt P55212); assay: Second-order inhibition rate of caspase-6 was determined by progress curve method; procedure, shortened: as §1
T2 sequence (whole entry): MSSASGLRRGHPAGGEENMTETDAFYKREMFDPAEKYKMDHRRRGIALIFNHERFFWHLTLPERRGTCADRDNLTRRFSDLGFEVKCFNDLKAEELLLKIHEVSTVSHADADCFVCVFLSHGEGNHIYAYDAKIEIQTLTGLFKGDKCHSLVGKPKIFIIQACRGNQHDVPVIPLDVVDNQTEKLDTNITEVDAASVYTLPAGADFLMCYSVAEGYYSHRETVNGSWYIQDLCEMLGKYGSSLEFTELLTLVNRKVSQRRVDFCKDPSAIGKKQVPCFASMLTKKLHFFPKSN

[3] = target: Caspase-8 (Homo sapiens) (UniProt Q14790); assay: Second-order inhibition rate of caspase-8 was determined by progress curve method; procedure, shortened: as §1
[4] = target: T3, Caspase-1 (Homo sapiens) (UniProt P29466); assay: Second-order inhibition rate of caspase-1 was determined by progress curve method
T3 sequence (whole entry): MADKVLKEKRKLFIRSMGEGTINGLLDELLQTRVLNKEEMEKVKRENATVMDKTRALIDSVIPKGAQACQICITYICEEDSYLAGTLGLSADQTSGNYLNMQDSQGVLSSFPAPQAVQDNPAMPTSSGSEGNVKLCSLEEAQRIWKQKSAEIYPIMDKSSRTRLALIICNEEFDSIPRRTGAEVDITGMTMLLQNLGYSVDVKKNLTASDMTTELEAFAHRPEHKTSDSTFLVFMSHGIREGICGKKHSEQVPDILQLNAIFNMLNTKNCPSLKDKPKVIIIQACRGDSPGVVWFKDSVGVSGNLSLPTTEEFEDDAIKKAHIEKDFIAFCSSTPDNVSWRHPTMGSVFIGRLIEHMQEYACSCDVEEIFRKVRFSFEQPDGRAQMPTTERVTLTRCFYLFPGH
Procedure, shortened: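 Caspase-1 assay buffer: 100 mM HEPES, 0.5 mM EDTA, 20% (v/v) glycerol, 5 mM DTT, pH 7.5. Substrate: Ac-YVAD-AMC.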

[5] = target: Cathepsin B (Homo sapiens) (UniProt P07858); assay: Tested for inhibition of cathepsin B by the compound; NI = No Inhibition
[6] = target: T4, Papain (Carica papaya) (UniProt P00784); assay: Tested for inhibition of papain by the compound; NI = No Inhibition
T4 sequence (whole entry): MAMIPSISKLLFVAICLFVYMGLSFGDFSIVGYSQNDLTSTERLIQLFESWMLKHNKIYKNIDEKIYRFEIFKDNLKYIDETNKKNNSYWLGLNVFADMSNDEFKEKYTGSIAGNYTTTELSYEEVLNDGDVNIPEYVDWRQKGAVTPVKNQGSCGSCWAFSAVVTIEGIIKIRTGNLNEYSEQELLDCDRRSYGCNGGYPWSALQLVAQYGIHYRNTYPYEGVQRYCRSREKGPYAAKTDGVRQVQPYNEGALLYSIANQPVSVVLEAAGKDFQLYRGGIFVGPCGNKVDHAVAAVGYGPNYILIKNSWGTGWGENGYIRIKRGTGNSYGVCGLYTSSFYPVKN

[7] = test system: Cathepsin B; assay: Tested for inhibition of cathepsin B by the compound; NI = No Inhibition
[8] = Tested for inhibition of chymotrypsinogen by the compound; NI = No Inhibition
[9] = target: Cathepsin B (Homo sapiens) (UniProt P07858); assay: Tested for inhibition of cathepsin B by the compound
[10] = target: T4, Papain (Carica papaya); assay: Tested for inhibition of papain by the compound
[11] = test system: Cathepsin B; assay: Tested for inhibition of cathepsin B by the compound
[12] = target: Cathepsin D (Homo sapiens) (UniProt P07339); assay: Tested for inhibition of human cathepsin D by the compound; NI = No Inhibition
[13] = target: Granzyme B (Homo sapiens) (UniProt P10144); assay: Tested for inhibition of granzyme B by the compound
[14] = target: Pepsin A (Sus scrofa) (UniProt P00791); assay: Tested for inhibition of porcine pepsin by the compound; NI = No Inhibition
[15] = target: Plasmepsin II (Plasmodium falciparum) (UniProt P46925); assay: Inhibition of plasmepsin-2 from Plasmodium falciparum; NI = No Inhibition
[16] = target: Human immunodeficiency virus type 1 protease (Human immunodeficiency virus 1) (UniProt Q72874); assay: Tested for inhibition of HIV-1 protease by the compound; NI = No Inhibition
[17] = target: Human immunodeficiency virus type 1 protease (Human immunodeficiency virus 1) (UniProt Q72874); assay: Tested for inhibition of HIV-1 protease; NI = No Inhibition
[18] = target: Granzyme B (Homo sapiens) (UniProt P10144); assay: Tested for inhibition of granzyme B by the compound; NI = No Inhibition
[19] = Tested for inhibition of chymotrypsinogen by the compound; ND = Not determined
[20] = target: T1, Caspase-3 (Homo sapiens); assay: Second-order inhibition rate of caspase-3 was determined by progress curve method; No inhibition; procedure, shortened: as §1
[21] = target: T2, Caspase-6 (Homo sapiens); assay: Second-order inhibition rate of caspase-6 was determined by progress curve method; No inhibition; procedure, shortened: as §1
[22] = target: Caspase-8 (Homo sapiens) (UniProt Q14790); assay: Second-order inhibition rate of caspase-8 was determined by progress curve method; No inhibition; procedure, shortened: as §1

Granzyme B (Homo sapiens), sequence (P10144 whole entry): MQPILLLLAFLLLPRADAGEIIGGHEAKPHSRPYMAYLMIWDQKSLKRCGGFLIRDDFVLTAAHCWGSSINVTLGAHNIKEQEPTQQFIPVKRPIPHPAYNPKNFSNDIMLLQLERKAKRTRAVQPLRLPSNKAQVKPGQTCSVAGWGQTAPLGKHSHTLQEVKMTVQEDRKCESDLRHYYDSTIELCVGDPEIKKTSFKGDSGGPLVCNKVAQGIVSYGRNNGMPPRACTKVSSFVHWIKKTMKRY
Pepsin A (Sus scrofa), sequence (P00791 60-385 limits assumed): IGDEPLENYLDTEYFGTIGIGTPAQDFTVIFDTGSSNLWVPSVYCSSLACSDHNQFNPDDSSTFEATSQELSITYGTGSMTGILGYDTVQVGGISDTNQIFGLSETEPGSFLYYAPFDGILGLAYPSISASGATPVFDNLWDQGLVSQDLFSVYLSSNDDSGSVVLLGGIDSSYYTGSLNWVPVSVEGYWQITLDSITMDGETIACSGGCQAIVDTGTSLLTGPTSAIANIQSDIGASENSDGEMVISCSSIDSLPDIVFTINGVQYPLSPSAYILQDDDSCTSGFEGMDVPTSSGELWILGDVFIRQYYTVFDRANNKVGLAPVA
Caspase-8 (Homo sapiens), sequence (Q14790 217-374 limits assumed): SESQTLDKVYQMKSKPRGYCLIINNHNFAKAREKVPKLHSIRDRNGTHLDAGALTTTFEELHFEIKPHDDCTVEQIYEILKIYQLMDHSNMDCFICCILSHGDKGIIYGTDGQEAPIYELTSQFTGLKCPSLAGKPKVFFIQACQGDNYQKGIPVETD
Caspase-8 (Homo sapiens), sequence (Q14790 385-479 limits assumed): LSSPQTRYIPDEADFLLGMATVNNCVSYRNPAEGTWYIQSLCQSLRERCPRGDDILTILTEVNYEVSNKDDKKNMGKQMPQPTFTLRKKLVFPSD
Plasmepsin II (Plasmodium falciparum), sequence (P46925 125-453 limits assumed): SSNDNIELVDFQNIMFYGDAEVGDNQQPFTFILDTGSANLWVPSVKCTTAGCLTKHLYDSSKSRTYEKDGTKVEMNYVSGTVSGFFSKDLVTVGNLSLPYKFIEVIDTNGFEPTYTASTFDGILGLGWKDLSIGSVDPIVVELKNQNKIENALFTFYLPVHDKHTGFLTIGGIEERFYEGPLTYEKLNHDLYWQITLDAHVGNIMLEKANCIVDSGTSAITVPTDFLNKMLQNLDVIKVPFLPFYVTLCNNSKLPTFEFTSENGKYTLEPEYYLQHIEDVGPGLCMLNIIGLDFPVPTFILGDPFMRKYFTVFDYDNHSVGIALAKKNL
Cathepsin D (Homo sapiens), sequence (P07339 65-162 limits assumed): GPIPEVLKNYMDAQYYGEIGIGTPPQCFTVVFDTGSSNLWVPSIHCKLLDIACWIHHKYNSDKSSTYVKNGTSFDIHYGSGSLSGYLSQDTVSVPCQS
Cathepsin D (Homo sapiens), sequence (P07339 169-412 limits assumed): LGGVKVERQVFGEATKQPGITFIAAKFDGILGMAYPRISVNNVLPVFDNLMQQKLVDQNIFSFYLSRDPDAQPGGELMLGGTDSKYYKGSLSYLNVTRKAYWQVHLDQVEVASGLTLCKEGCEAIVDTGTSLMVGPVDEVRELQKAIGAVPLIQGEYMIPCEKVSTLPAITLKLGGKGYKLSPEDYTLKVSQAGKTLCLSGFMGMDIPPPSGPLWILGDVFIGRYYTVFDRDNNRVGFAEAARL

SMILES | k2 [1] [M⁻¹ s⁻¹] | k2 [2] [M⁻¹ s⁻¹] | k2 [3] [M⁻¹ s⁻¹] | k2 [4] [M⁻¹ s⁻¹] | k obs / 1 [5] | k obs / 1 [6] | k obs / 1 [7] | k obs / 1 [8] | k obs / 1 [12] | k obs / 1 [13] [M⁻¹ s⁻¹] | k obs / 1 [14] | k obs / 1 [15] | k obs / 1 [16] | other results
CC(C)[C@H](NC(=O)CCc1ccccc1)C(=O)N[C@@H](C)C(=O)NN(CC(=O)O)C(=O)[C@H]1O[C@@H]1C(=O)OCc1ccccc1 (stereo in doubt) | 680 | – | – | 18100 | – | – | – | 21 M⁻¹ s⁻¹ | – | – | – | – | – | k obs / 1 [9]: < 10 M⁻¹ s⁻¹; k obs / 1 [10]: < 10 M⁻¹ s⁻¹; k obs / 1 [11]: No inhibition
CC(C)[C@H](NC(=O)CCc1ccccc1)C(=O)N[C@@H](C)C(=O)NN(CC(=O)O)C(=O)[C@H]1O[C@@H]1CCc1ccccc1 | – | – | – | 300 | inactive | inactive | inactive | inactive | – | – | – | – | – | –
CCOC(=O)[C@H]1O[C@@H]1C(=O)N(CC(=O)O)NC(=O)[C@H](C)NC(=O)[C@@H](NC(=O)CCc1ccccc1)C(C)C | 1040 | 75 | 1570 | 32200 | – | – | – | – | inactive | – | inactive | inactive | – | k obs / 1 [17]: inactive
CCOC(=O)[C@H]1O[C@@H]1C(=O)N(CC(=O)O)NC(=O)[C@@H](NC(=O)[C@H](CCC(=O)O)NC(=O)[C@@H](NC(=O)OCc1ccccc1)[C@@H](C)CC)[C@@H](C)O | 4080 | 45800 | 52800 | 12400 | inactive | – | inactive | – | inactive | 0.65 | inactive | inactive | inactive | –
CC(C)[C@H](NC(=O)CCc1ccccc1)C(=O)N[C@@H](C)C(=O)NN(CC(=O)O)C(=O)[C@H]1O[C@@H]1C(=O)OCc1ccccc1 (stereo in doubt; 23d(S,S)) | 1470 | 165 | 1560 | 52100 | – | – | – | – | inactive | < 0.3 | inactive | inactive | inactive | k obs / 1 [9]: < 10 M⁻¹ s⁻¹
CC(C)[C@H](NC(=O)CCc1ccccc1)C(=O)N[C@@H](C)C(=O)NN(CC(=O)O)C(=O)[C@@H]1O[C@H]1C(=O)N[C@@H](C)C(=O)NCc1ccccc1 | – | – | – | 270 | – | – | – | – | – | – | – | – | – | k2 [20]: inactive; k2 [21]: inactive; k2 [22]: inactive

The next lines start with results.

k2 [1] [M⁻¹ s⁻¹] | k2 [2] [M⁻¹ s⁻¹] | k2 [3] [M⁻¹ s⁻¹] | k2 [4] [M⁻¹ s⁻¹] | k obs / 1 [5] | k obs / 1 [6] | k obs / 1 [7] | k obs / 1 [8] | k obs / 1 [12] | k obs / 1 [13] [M⁻¹ s⁻¹] | k obs / 1 [14] | k obs / 1 [15] | k obs / 1 [16] | SMILES | other results
3250 | 4390 | 34700 | 19600 | inactive | inactive | inactive | 15 M⁻¹ s⁻¹ | – | – | – | – | – | CCOC(=O)[C@@H]1O[C@H]1C(=O)N(CC(=O)O)NC(=O)[C@@H](NC(=O)C(CCC(=O)O)NC(=O)[C@H](CC(C)C)NC(=O)OCc1ccccc1)[C@@H](C)O (stereo partly specified) | –
464000 | 475 | 785 | 4320 | inactive | inactive | inactive | inactive | inactive | < 0.1 | inactive | inactive | inactive | CCOC(=O)[C@@H]1O[C@H]1C(=O)N(CC(=O)O)NC(=O)[C@@H](NC(=O)C(CCC(=O)O)NC(=O)[C@H](CC(=O)O)NC(=O)OCc1ccccc1)C(C)C (stereo partly specified) | –
1.07e+06 | 5440 | 95500 | 11800 | inactive | inactive | inactive | 46 M⁻¹ s⁻¹ | – | < 0.1 | – | – | – | CCOC(=O)[C@H]1O[C@@H]1C(=O)N(CC(=O)O)NC(=O)[C@@H](NC(=O)[C@H](CCC(=O)O)NC(=O)[C@H](CC(=O)O)NC(=O)OCc1ccccc1)C(C)C | –
3210 | 8620 | 61200 | 25700 | inactive | inactive | inactive | 36 M⁻¹ s⁻¹ | inactive | – | inactive | inactive | inactive | CCOC(=O)[C@H]1O[C@@H]1C(=O)N(CC(=O)O)NC(=O)[C@@H](NC(=O)C(CCC(=O)O)NC(=O)[C@H](CC(C)C)NC(=O)OCc1ccccc1)[C@@H](C)O (stereo partly specified) | k obs / 1 [18]: inactive
50500 | 4180 | 195000 | 58500 | – | – | – | – | inactive | – | inactive | inactive | inactive | CCOC(=O)[C@H]1O[C@@H]1C(=O)N(CC(=O)O)NC(=O)[C@@H](NC(=O)[C@H](CCC(=O)O)NC(=O)OCc1ccccc1)C(C)C | k obs / 1 [19]: 86 M⁻¹ s⁻¹

Source: ChEMBL document CHEMBL1149106, “Design, synthesis, and evaluation of aza-peptide epoxides as selective and potent inhibitors of caspases-1, -3, -6, and -8” (J Med Chem, 2004)
